Calls of active or inactive are those of the source. The calls are words filed in the database; no cut-off is given here.
Tests used:
[1] = Displacement of [125I]DMIC from amyloid beta 1-42 aggregates; design: species or system Homo sapiens
[2] = organism: Mus musculus; test: Binding affinity for beta amyloid plaques in Alzheimer's mouse model brain
Summary of the method: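 Paraffin sections, 5 µm, of formaldehyde-fixed Alzheimer's model mouse brain. Deparaffinised, held in PBS 30 min, stained with compound at 100 µM in 50% ethanol, washed in PBS 15 min, then mounted. Fluorescence read by confocal microscopy at 458 excitation and 540–580 emission. Serial sections immunostained for β-amyloid with DAB.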

[3] = tested on: Brain; test: Biodistribution in ddY mouse brain at 4.2 to 6.3 kBq, iv after 2 mins; type: ADME, organism-based; conditions: in vivo
Summary of the method: (§1)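 [125I]-labelled ligand in saline with 10% ethanol, given by tail-vein injection to normal ddY mice (5 weeks old, 23–25 g). Mice killed at set times post-injection. Organs removed and weighed, radioactivity gamma-counted, expressed as % injected dose per gram. Mean (SD) of five mice per time point.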

[4] = tested on: Brain; test: Biodistribution in ddY mouse brain at 4.2 to 6.3 kBq, iv after 60 mins; type: ADME, organism-based; conditions: in vivo, 1 h; summary of the method: as §1
[5] = tested on: Brain; test: Biodistribution in ddY mouse brain at 4.2 to 6.3 kBq, iv after 10 mins; type: ADME, organism-based; conditions: in vivo; summary of the method: as §1
[6] = tested on: Brain; test: Biodistribution in ddY mouse brain at 4.2 to 6.3 kBq, iv after 30 mins; type: ADME, organism-based; conditions: in vivo, 0.5 h; summary of the method: as §1

Row | Ki [1] [nM] | also measured | Structure (SMILES)
1 | 908 | – | O=C(/C=C/c1ccco1)c1ccc(I)cc1
2 | 14.1 | – | CNc1ccc(/C=C/C(=O)c2ccc(I)s2)cc1
3 | 797 | – | O=C(/C=C/c1ncc[nH]1)c1ccc(I)cc1
4 | > 10000 | – | Cc1ccc2c(c1)sc(-c1ccc(N(C)C)cc1)[n+]2C [THIOFLAVIN T]
5 | 125 | – | O=C(/C=C/c1ccoc1)c1ccc(I)cc1
6 | 113 | – | CN(C)c1ccc(/C=C/C(=O)c2ccc(I)cc2)s1
7 | 102 | – | O=C(/C=C/c1cccs1)c1ccc(I)cc1
8 | 3.9 | Activity [2]: Active | CN(C)c1ccc(/C=C/C(=O)c2ccc(I)s2)cc1
9 | > 10000 | – | O=C(/C=C/c1nccs1)c1ccc(I)cc1
10 | 198 | – | CNc1ccc(C(=O)/C=C/c2ccc(Br)s2)cc1
11 | 13.3 | – | CN(C)c1ccc(C(=O)/C=C/c2ccc(I)cc2)cc1
12 | > 10000 | – | Nc1c(/N=N/c2ccc(-c3ccc(/N=N/c4cc(S(=O)(=O)O)c5ccccc5c4N)cc3)cc2)cc(S(=O)(=O)O)c2ccccc12 [CONGO RED]
13 | 23.9 | – | CNc1ccc(C(=O)/C=C/c2ccc(I)cc2)cc1
14 | 476 | – | Nc1ccc(C(=O)/C=C/c2ccc(Br)s2)cc1
15 | 126 | – | CN(C)c1ccc(/C=C/C(=O)c2ccc(Br)o2)cc1
16 | – | Drug uptake [3]: 2.46 % ID/g; Drug uptake [4]: 0.21 % ID/g; Drug uptake [5]: 0.75 % ID/g; Drug uptake [6]: 0.31 % ID/g | CN(C)c1ccc(/C=C/C(=O)c2ccc([125I])s2)cc1
17 | > 10000 | – | CN(C)c1ccc(/C=C/C(=O)c2ccc(Br)o2)o1
18 | 248 | – | Nc1ccc(C(=O)/C=C/c2ccc(I)cc2)cc1
19 | 2650 | – | CN(C)c1ccc(/C=C/C(=O)c2ccc(Br)o2)s1
20 | 121 | – | Nc1ccc(/C=C/C(=O)c2ccc(I)s2)cc1
21 | 1610 | – | CN(C)c1ccc(/C=C/C(=O)c2ccc(I)s2)o1
22 | 106 | – | CN(C)c1ccc(C(=O)/C=C/c2ccc(Br)s2)cc1
23 | 1130 | – | CN(C)c1ccc(/C=C/C(=O)c2ccc(I)cc2)o1
24 | 137 | – | CN(C)c1ccc(/C=C/C(=O)c2ccc(I)s2)s1
25 | 93 | – | O=C(/C=C/c1ccsc1)c1ccc(I)cc1
26 | 151 | – | O=C(/C=C/c1ccccc1)c1ccc(I)cc1
